Source: ChEMBL document CHEMBL3272134, “Diastereoisomers of 5,10-methylene-5,6,7,8-tetrahydropteroyl-D-glutamic acid” (J Med Chem, 1977)
Each block holds one molecule with its values, some of them ahead of it. Active and inactive are the calls of the source. No cut-off for these calls is given here.

Tests used:
Lacticaseibacillus casei [1] = test: Induction of growth of Lactobacillus casei ATCC 7469 up to 5 ug/mL; type: functional, organism-based
Enterococcus faecium [2] = test: Growth inhibition of Streptococcus faecium ATCC 8043 up to 5 ug/mL; type: functional, organism-based
Outline: (§1)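 Media were as follows. L. casei ATCC 7469 was grown on folate assay broth with folate at 1 ng/mL. P. cerevisiae ATCC 8081 was grown on CF assay medium with dl-5-formyltetrahydrofolate at 1 ng/mL. S. faecium ATCC 8043 was grown on Flynn medium with folate at 1 ng/mL.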

[3] = target: T1, Thymidylate synthase (Lactobacillus casei) (UniProt P00469); test: Inhibition of Lactobacillus casei thymidylate synthetase using l-5,10-Methylene tetrahydropteroyl-L-glutamate as substrate at 6.3 x 10^-5 M by spectrophotometric analysis; conditions: Lacticaseibacillus casei
T1 sequence (whole entry): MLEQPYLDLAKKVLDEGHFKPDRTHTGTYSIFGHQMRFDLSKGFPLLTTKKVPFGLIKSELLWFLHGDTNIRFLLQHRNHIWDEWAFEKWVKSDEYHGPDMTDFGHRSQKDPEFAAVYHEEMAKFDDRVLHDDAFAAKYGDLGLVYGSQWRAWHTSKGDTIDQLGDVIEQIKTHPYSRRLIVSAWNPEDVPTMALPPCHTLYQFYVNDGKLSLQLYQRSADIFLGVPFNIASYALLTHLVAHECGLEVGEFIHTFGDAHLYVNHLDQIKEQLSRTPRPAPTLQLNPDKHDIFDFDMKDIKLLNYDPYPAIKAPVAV

Enterococcus faecium [4] = test: Induction of growth of Streptococcus faecium ATCC 8043 up to 5 ug/mL; type: functional, organism-based
Lacticaseibacillus casei [5] = test: Growth inhibition of Lactobacillus casei ATCC 7469 up to 5 ug/mL; type: functional, organism-based; outline: as §1
Pediococcus [6] = test: Growth inhibition of Pediococcus cerevisiae ATCC 8081 up to 5 ug/mL; type: functional; outline: as §1
[7] = target: T1, Thymidylate synthase (Lactobacillus casei); test: Inhibition of Lactobacillus casei thymidylate synthetase using l-5,10-Methylene tetrahydropteroyl-L-glutamate as substrate at 6.3 x 10^-5 M relative to control; conditions: Lacticaseibacillus casei
Pediococcus [8] = test: Induction of growth of Pediococcus cerevisiae ATCC 8081 up to 5 ug/mL; type: functional
[9] = target: T1, Thymidylate synthase (Lactobacillus casei); test: Inhibition of Lactobacillus casei thymidylate synthetase using dl-5,10-Methylene tetrahydropteroyl-L-glutamate as substrate at 2.4 x 10^-5 M by spectrophotometric analysis; conditions: Lacticaseibacillus casei
[10] = target: T1, Thymidylate synthase (Lactobacillus casei); test: Inhibition of Lactobacillus casei thymidylate synthetase using dl-5,10-Methylene tetrahydropteroyl-L-glutamate as substrate at 2.4 x 10^-5 M relative to control; conditions: Lacticaseibacillus casei
[11] = target: Dihydrofolate reductase (Lactobacillus casei) (UniProt P00381); test: Inhibition of Lactobacillus casei dihydrofolate reductase using 7,8-Dihydropteroyl-L-glutamate as substrate at 1.5 x 10^-5 M relative to control; conditions: Lacticaseibacillus casei
[12] = target: T1, Thymidylate synthase (Lactobacillus casei); test: Activity of Lactobacillus casei thymidylate synthetase assessed as release of [3H] from [5-3H]-deoxyuridine 5' phosphate at 4.5 x 10^-5 M; conditions: Lacticaseibacillus casei
[13] = target: T1, Thymidylate synthase (Lactobacillus casei); test: Activity of Lactobacillus casei thymidylate synthetase at 4.5 x 10^-5 M by spectrophotometric analysis; conditions: Lacticaseibacillus casei
[14] = target: Dihydrofolate reductase (Lactobacillus casei) (UniProt P00381); test: Inhibition of Lactobacillus casei dihydrofolate reductase using 7,8-Dihydropteroyl-L-glutamate as substrate at 1.5 x 10^-5 M by spectrophotometric analysis; conditions: Lacticaseibacillus casei
[15] = target: T1, Thymidylate synthase (Lactobacillus casei); test: Inhibition of Lactobacillus casei thymidylate synthetase using dl-5,10-Methylene tetrahydropteroyl-L-glutamate as substrate at 1.3 x 10^-5 M relative to control; conditions: Lacticaseibacillus casei
[16] = target: T1, Thymidylate synthase (Lactobacillus casei); test: Inhibition of Lactobacillus casei thymidylate synthetase using dl-5,10-Methylene tetrahydropteroyl-L-glutamate as substrate at 1.3 x 10^-5 M by spectrophotometric analysis; conditions: Lacticaseibacillus casei
[17] = target: T1, Thymidylate synthase (Lactobacillus casei); test: Inhibition of Lactobacillus casei thymidylate synthetase using dl-5,10-Methylene tetrahydropteroyl-L-glutamate as substrate at 9.2 x 10^-5 M by spectrophotometric analysis; conditions: Lacticaseibacillus casei
[18] = target: T1, Thymidylate synthase (Lactobacillus casei); test: Inhibition of Lactobacillus casei thymidylate synthetase using dl-5,10-Methylene tetrahydropteroyl-L-glutamate as substrate at 9.2 x 10^-5 M relative to control; conditions: Lacticaseibacillus casei
[19] = target: T1, Thymidylate synthase (Lactobacillus casei); test: Inhibition of Lactobacillus casei thymidylate synthetase using dl-5,10-Methylene tetrahydropteroyl-L-glutamate as substrate at 3.3 x 10^-5 M by spectrophotometric analysis; conditions: Lacticaseibacillus casei
[20] = target: T1, Thymidylate synthase (Lactobacillus casei); test: Activity of Lactobacillus casei thymidylate synthetase at 7 x 10^-5 M by spectrophotometric analysis; conditions: Lacticaseibacillus casei
[21] = target: T1, Thymidylate synthase (Lactobacillus casei); test: Inhibition of Lactobacillus casei thymidylate synthetase using dl-5,10-Methylene tetrahydropteroyl-L-glutamate as substrate at 3.3 x 10^-5 M relative to control; conditions: Lacticaseibacillus casei
[22] = target: T1, Thymidylate synthase (Lactobacillus casei); test: Inhibition of Lactobacillus casei thymidylate synthetase at 1.7 x 10^-6 M relative to control; conditions: Lacticaseibacillus casei
[23] = target: T1, Thymidylate synthase (Lactobacillus casei); test: Activity of Lactobacillus casei thymidylate synthetase assessed as release of [3H] from [5-3H]-deoxyuridine 5' phosphate at 3 x 10^-4 M; conditions: Lacticaseibacillus casei
[24] = target: T1, Thymidylate synthase (Lactobacillus casei); test: Activity of Lactobacillus casei thymidylate synthetase at 3 x 10^-4 M by spectrophotometric analysis; conditions: Lacticaseibacillus casei
[25] = target: T1, Thymidylate synthase (Lactobacillus casei); test: Inhibition of Lactobacillus casei thymidylate synthetase using dl-5,10-Methylene tetrahydropteroyl-L-glutamate as substrate at 1 x 10^-4 M by spectrophotometric analysis; conditions: Lacticaseibacillus casei
[26] = target: T1, Thymidylate synthase (Lactobacillus casei); test: Inhibition of Lactobacillus casei thymidylate synthetase using dl-5,10-Methylene tetrahydropteroyl-L-glutamate as substrate at 1 x 10^-4 M relative to control; conditions: Lacticaseibacillus casei
[27] = substrate: Nc1nc(=O)c2c([nH]1)NCC1CN(c3ccc(C(=O)N[C@@H](CCC(=O)O)C(=O)O)cc3)CN21; test: Activity of Lactobacillus casei thymidylate synthetase by spectrophotometric analysis; conditions: Lacticaseibacillus casei

Chain of Dihydrofolate reductase (Lactobacillus casei) (P00381 whole entry): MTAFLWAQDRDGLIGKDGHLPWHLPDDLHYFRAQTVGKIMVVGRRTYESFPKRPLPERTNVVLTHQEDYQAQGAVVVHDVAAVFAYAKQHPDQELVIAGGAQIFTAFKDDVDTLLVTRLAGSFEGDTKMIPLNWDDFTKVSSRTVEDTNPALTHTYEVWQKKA

Molecule: Nc1nc(=O)c2c([nH]1)NCC1CN(c3ccc(C(=O)N[C@@H](CCC(=O)O)C(=O)O)cc3)CN21 (stereo in doubt)
- Activity (Lacticaseibacillus casei [1]): inactive
- growth inhibition (GI) (Enterococcus faecium [2]): inactive
- deltaOD [3]: 0.02 min⁻¹
- Activity (Enterococcus faecium [4]): inactive
- growth inhibition (GI) (Lacticaseibacillus casei [5]): inactive
- growth inhibition (GI) (Pediococcus [6]): inactive
- inhibition [7]: 14%
- Activity (Pediococcus [8]): inactive

Molecule: Nc1nc2c(c(=O)[nH]1)N1CN(c3ccc(C(=O)N[C@H](CCC(=O)O)C(=O)O)cc3)CC1CN2 (stereo in doubt; form 1)
- Activity (Lacticaseibacillus casei [1]): inactive
- deltaOD [9]: 0.03 min⁻¹
- inhibition [10]: 0%
- inhibition [11]: 0%
- Activity [12]: < 2000 cpm
- deltaOD [13]: 0 min⁻¹
- growth inhibition (GI) (Enterococcus faecium [2]): inactive
- deltaOD [14]: 0.032 min⁻¹
- Activity (Enterococcus faecium [4]): inactive
- growth inhibition (GI) (Lacticaseibacillus casei [5]): inactive
- growth inhibition (GI) (Pediococcus [6]): inactive
- Activity (Pediococcus [8]): inactive

Molecule: Nc1nc2c(c(=O)[nH]1)N1CN(c3ccc(C(=O)N[C@H](CCC(=O)O)C(=O)O)cc3)CC1CN2 (stereo in doubt; form 2)
- Activity (Lacticaseibacillus casei [1]): inactive
- inhibition [11]: 0%
- Activity [12]: < 2000 cpm
- deltaOD [13]: 0 min⁻¹
- growth inhibition (GI) (Enterococcus faecium [2]): inactive
- deltaOD [14]: 0.032 min⁻¹
- Activity (Enterococcus faecium [4]): inactive
- growth inhibition (GI) (Lacticaseibacillus casei [5]): inactive
- growth inhibition (GI) (Pediococcus [6]): inactive
- inhibition [15]: 0%
- deltaOD [16]: 0.03 min⁻¹
- Activity (Pediococcus [8]): inactive

Molecule: CN(Cc1ccc2nc(N)nc(O)c2c1)c1ccc(C(=O)N[C@@H](CCC(=O)O)C(=O)O)cc1
- inhibition [22]: 83%

Molecule: Nc1nc(=O)c2c([nH]1)NCC1CN(c3ccc(C(=O)N[C@@H](CCC(=O)O)C(=O)O)cc3)CN21 (mixture of isomers)
- Activity (Lacticaseibacillus casei [1]): inactive
- growth inhibition (GI) (Enterococcus faecium [2]): inactive
- Activity (Enterococcus faecium [4]): inactive
- growth inhibition (GI) (Lacticaseibacillus casei [5]): inactive
- growth inhibition (GI) (Pediococcus [6]): inactive
- Activity (Pediococcus [8]): inactive
- Activity [23]: 71000 cpm
- deltaOD [24]: 0.03 min⁻¹

B1: Thymidylate synthase (Lactobacillus casei), P00469 (protein)
chain: T1 sequence (whole entry)
- Km [27]: 15 µM

Continued, in another order:

- deltaOD [17]: 0.027 min⁻¹
- inhibition [18]: 10%
Molecule: Nc1nc2c(c(=O)[nH]1)N=C(CNc1ccc(C(=O)N[C@H](CCC(=O)O)C(=O)O)cc1)CN2

- deltaOD [19]: 0.03 min⁻¹
- deltaOD [20]: 0 min⁻¹
- inhibition [21]: 0%
Molecule: Nc1nc2c(c(=O)[nH]1)N1CN(c3ccc(C(=O)N[C@H](CCC(=O)O)C(=O)O)cc3)CC1CN2 (mixture of isomers)
- Activity (Lacticaseibacillus casei [1]): inactive
- growth inhibition (GI) (Enterococcus faecium [2]): inactive
- Activity (Enterococcus faecium [4]): inactive
- growth inhibition (GI) (Lacticaseibacillus casei [5]): inactive
- growth inhibition (GI) (Pediococcus [6]): inactive
- Activity (Pediococcus [8]): inactive

- deltaOD [25]: 0.02 min⁻¹
- inhibition [26]: 26%
Molecule: Nc1nc(=O)c2c([nH]1)NCC(CNc1ccc(C(=O)N[C@@H](CCC(=O)O)C(=O)O)cc1)=N2
